# Results reported in ChEMBL document CHEMBL1177861, “Structural determinants of resveratrol for cell proliferation inhibition potency: experimental and docking studies of new analogs” (Eur J Med Chem, 2010).
# Active and inactive are the calls of the source. The calls are words filed in the database; no cut-off is given here.
# Tested on: SW480
# Experiment: Antiproliferative activity against human SW480 cells assessed as cell viability using propidium iodide staining after 48 hrs
# Type: functional, cell-based
# Details: not given
# Summary of the method: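 SW480 cells grown in RPMI with 10% FBS and 1% antibiotics; 30,000 cells/well seeded, treated after 24 h with compound in 0.1% DMSO (1 nM to 100 µM; 0.1% DMSO control). At 48 h adherent (trypsinized) plus detached cells stained with 1 µg/mL propidium iodide, counted by flow cytometry. IC50 from parametric regression of % viable cells vs control; triplicate wells, three experiments.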
row,SMILES,Activity
1,"COc1ccc(/C=C\c2cc(OC)cc(OC)c2)cc1 [8Z-3,4',5-TRIMETHOXYSTILBENE]",Dose-dependent effect

# Same assay, conditions: SW480, 48 h
row,SMILES,IC50 [µM]
1,COc1cc(/C=C\c2cc(OC)cc(OC)c2O)cc(OC)c1,7
2,COc1ccc(/C=C/c2cc(OC)cc(OC)c2O)cc1,43
3,Oc1ccc(/C=C\c2cc(O)cc(O)c2)cc1 [CIS-RESVERATROL],90
4,COc1ccc(/C=C\c2cc(OC)cc(OC)c2O)cc1,18
5,COc1cc(/C=C/c2cc(OC)cc(OC)c2O)cc(OC)c1,17
6,"COc1cc(/C=C\c2ccc(OC)c(OC)c2)cc(OC)c1 [(Z)-3,4,3',5'-TETRAMETHOXYSTILBENE]",9.5
7,COc1ccc(/C=C/c2cc(OC)cc(OC)c2)cc1 [TRISMETHOXYRESVERATROL],54
8,"COc1cc(/C=C/c2ccc(OC)c(OC)c2)cc(OC)c1 [(E)-3,4,3',5'-TETRAMETHOXYSTILBENE]",100
9,COc1cc(/C=C/c2ccc(OC)c(OC)c2)c(O)c(OC)c1,42
10,COc1cc(/C=C/c2cc(OC)cc(OC)c2)cc(OC)c1,48
11,COc1cc(/C=C\c2ccc(OC)c(OC)c2)c(O)c(OC)c1,10
12,"COc1ccc(/C=C\c2cc(OC)cc(OC)c2)cc1 [8Z-3,4',5-TRIMETHOXYSTILBENE]",0.3
13,Oc1ccc(/C=C/c2cc(O)cc(O)c2)cc1 [RESVERATROL],20
14,COc1cc(/C=C\c2cc(OC)cc(OC)c2)cc(OC)c1,13

# Tested on: SW480
# Experiment: Cell cycle arrest in human SW480 cells assessed as accumulation at G0/G1 phase at 30 uM after 48 hrs by flow cytometry
# Type: functional
# Details: not given
# Summary of the method: (§1)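 SW480 cells treated 48 h at 30 µM in 0.1% DMSO medium. DNA content measured by propidium iodide flow cytometry. Cells gated as 2n G0/G1, S (2<n<4), 4n G2/M and >4n (polyploid). Data are means ± SD of a representative experiment among three independent.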
row,SMILES,Activity [%]
1,Oc1ccc(/C=C\c2cc(O)cc(O)c2)cc1 [CIS-RESVERATROL],50
2,COc1cc(/C=C/c2cc(OC)cc(OC)c2O)cc(OC)c1,50
3,"COc1cc(/C=C/c2ccc(OC)c(OC)c2)cc(OC)c1 [(E)-3,4,3',5'-TETRAMETHOXYSTILBENE]",50
4,COc1cc(/C=C/c2cc(OC)cc(OC)c2)cc(OC)c1,50

# Tested on: SW480
# Experiment: Cell cycle arrest in human SW480 cells assessed as accumulation at S phase at 30 uM after 48 hrs by flow cytometry
# Type: functional
# Details: not given
# Summary of the method: as §1
row,SMILES,Activity [%]
1,Oc1ccc(/C=C\c2cc(O)cc(O)c2)cc1 [CIS-RESVERATROL],15
2,COc1cc(/C=C/c2cc(OC)cc(OC)c2O)cc(OC)c1,15
3,"COc1cc(/C=C/c2ccc(OC)c(OC)c2)cc(OC)c1 [(E)-3,4,3',5'-TETRAMETHOXYSTILBENE]",15
4,COc1cc(/C=C/c2cc(OC)cc(OC)c2)cc(OC)c1,15

# Tested on: SW480
# Experiment: Cell cycle arrest in human SW480 cells assessed as 4n cells at 30 uM after 48 hrs by flow cytometry
# Type: functional
# Details: not given
# Summary of the method: as §1
row,SMILES,Activity [%]
1,Oc1ccc(/C=C\c2cc(O)cc(O)c2)cc1 [CIS-RESVERATROL],25
2,COc1cc(/C=C/c2cc(OC)cc(OC)c2O)cc(OC)c1,25
3,"COc1cc(/C=C/c2ccc(OC)c(OC)c2)cc(OC)c1 [(E)-3,4,3',5'-TETRAMETHOXYSTILBENE]",25
4,COc1cc(/C=C/c2cc(OC)cc(OC)c2)cc(OC)c1,25

# Tested on: SW480
# Experiment: Cell cycle arrest in human SW480 cells assessed as >4n cells at 30 uM after 48 hrs by flow cytometry
# Type: functional
# Details: not given
# Summary of the method: as §1
row,SMILES,Activity [%]
1,Oc1ccc(/C=C\c2cc(O)cc(O)c2)cc1 [CIS-RESVERATROL],10
2,COc1cc(/C=C/c2cc(OC)cc(OC)c2O)cc(OC)c1,10
3,"COc1cc(/C=C/c2ccc(OC)c(OC)c2)cc(OC)c1 [(E)-3,4,3',5'-TETRAMETHOXYSTILBENE]",10
4,COc1cc(/C=C/c2cc(OC)cc(OC)c2)cc(OC)c1,10

# Tested on: SW480
# Experiment: Cell cycle arrest in human SW480 cells assessed as disturbance of diploid cells at 30 uM after 48 hrs by flow cytometry
# Type: functional, cell-based
# Details: not given
# Summary of the method: as §1
row,SMILES,Activity
1,COc1cc(/C=C\c2cc(OC)cc(OC)c2O)cc(OC)c1,Active
2,COc1ccc(/C=C/c2cc(OC)cc(OC)c2O)cc1,Active
3,COc1ccc(/C=C\c2cc(OC)cc(OC)c2O)cc1,Active
4,"COc1cc(/C=C\c2ccc(OC)c(OC)c2)cc(OC)c1 [(Z)-3,4,3',5'-TETRAMETHOXYSTILBENE]",Active
5,COc1ccc(/C=C/c2cc(OC)cc(OC)c2)cc1 [TRISMETHOXYRESVERATROL],Active
6,COc1cc(/C=C\c2ccc(OC)c(OC)c2)c(O)c(OC)c1,Active
7,"COc1ccc(/C=C\c2cc(OC)cc(OC)c2)cc1 [8Z-3,4',5-TRIMETHOXYSTILBENE]",Active
8,COc1cc(/C=C\c2cc(OC)cc(OC)c2)cc(OC)c1,Active

# Tested on: SW480
# Experiment: Cell cycle arrest in human SW480 cells assessed as polyploid cells generation at 30 uM after 48 hrs by flow cytometry
# Type: functional, cell-based
# Details: not given
# Summary of the method: as §1
row,SMILES,Activity
1,COc1cc(/C=C\c2cc(OC)cc(OC)c2O)cc(OC)c1,Active
2,COc1ccc(/C=C/c2cc(OC)cc(OC)c2O)cc1,Active
3,COc1ccc(/C=C\c2cc(OC)cc(OC)c2O)cc1,Active
4,"COc1cc(/C=C\c2ccc(OC)c(OC)c2)cc(OC)c1 [(Z)-3,4,3',5'-TETRAMETHOXYSTILBENE]",Active
5,COc1ccc(/C=C/c2cc(OC)cc(OC)c2)cc1 [TRISMETHOXYRESVERATROL],Active
6,COc1cc(/C=C\c2ccc(OC)c(OC)c2)c(O)c(OC)c1,Active
7,"COc1ccc(/C=C\c2cc(OC)cc(OC)c2)cc1 [8Z-3,4',5-TRIMETHOXYSTILBENE]",Active
8,COc1cc(/C=C\c2cc(OC)cc(OC)c2)cc(OC)c1,Active

# Tested on: SW480
# Experiment: Cell cycle arrest in human SW480 cells assessed as tetraploid cells generation at 30 uM after 48 hrs by flow cytometry
# Type: functional, cell-based
# Details: not given
# Summary of the method: as §1
row,SMILES,Activity
1,COc1cc(/C=C\c2cc(OC)cc(OC)c2O)cc(OC)c1,Active
2,COc1ccc(/C=C/c2cc(OC)cc(OC)c2O)cc1,Active
3,COc1ccc(/C=C\c2cc(OC)cc(OC)c2O)cc1,Active
4,"COc1cc(/C=C\c2ccc(OC)c(OC)c2)cc(OC)c1 [(Z)-3,4,3',5'-TETRAMETHOXYSTILBENE]",Active
5,COc1ccc(/C=C/c2cc(OC)cc(OC)c2)cc1 [TRISMETHOXYRESVERATROL],Active
6,COc1cc(/C=C\c2ccc(OC)c(OC)c2)c(O)c(OC)c1,Active
7,"COc1ccc(/C=C\c2cc(OC)cc(OC)c2)cc1 [8Z-3,4',5-TRIMETHOXYSTILBENE]",Active
8,COc1cc(/C=C\c2cc(OC)cc(OC)c2)cc(OC)c1,Active

# Tested on: SW480
# Experiment: Cell cycle arrest in human SW480 cells assessed as accumulation of polyploid cells at 0.5 uM after 48 hrs by microscopic analysis
# Type: functional, cell-based
# Details: not given
# Summary of the method: (§2)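 SW480 cells left untreated or exposed to 0.5 µM for 48 h. Actin was immunostained (Alexa 488) to show cell shape and nuclei were stained with Hoechst 33342. Fluorescence microscopy at 100x with identical settings; example of three independent experiments.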
row,SMILES,Activity
1,"COc1ccc(/C=C\c2cc(OC)cc(OC)c2)cc1 [8Z-3,4',5-TRIMETHOXYSTILBENE]",Active

# Tested on: SW480
# Experiment: Cell cycle arrest in human SW480 cells assessed as increase of 4n and >4n cells at 0.2 uM after 48 hrs by flow cytometry
# Type: functional, cell-based
# Details: not given
# Summary of the method: (§3)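 SW480 cells treated for 48 h at 0.2, 0.5 or 1.0 µM. DNA content was read by propidium iodide staining and flow cytometry. Populations were gated as 2n G0/G1, S (2<n<4), 4n G2/M and >4n. Means ± SD of a representative experiment out of three.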
row,SMILES,Activity
1,"COc1ccc(/C=C\c2cc(OC)cc(OC)c2)cc1 [8Z-3,4',5-TRIMETHOXYSTILBENE]",inactive

# Tested on: SW480
# Experiment: Cell cycle arrest in human SW480 cells assessed as increase of 4n and >4n cells at 1 uM after 48 hrs by flow cytometry
# Type: functional, cell-based
# Details: not given
# Summary of the method: as §3
row,SMILES,Activity
1,"COc1ccc(/C=C\c2cc(OC)cc(OC)c2)cc1 [8Z-3,4',5-TRIMETHOXYSTILBENE]",Active

# Tested on: SW480
# Experiment: Antiproliferative activity against human SW480 cells assessed as cell viability using propidium iodide staining
# Type: functional, cell-based
# Details: TDE = time-dependent effect
# Summary of the method: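 SW480 colon carcinoma cells grown in RPMI with 10% FBS and 1% antibiotics. 30,000 cells/well were seeded, then treated after 24 h in medium with 0.1% DMSO (vehicle control 0.1% DMSO) at 1 nM to 100 µM for 48 h. Adherent plus detached cells were stained with 1 µg/mL propidium iodide and counted by flow cytometry. IC50 came from parametric regression of % viable cells vs control. Triplicate wells, three experiments.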
row,SMILES,Activity
1,"COc1ccc(/C=C\c2cc(OC)cc(OC)c2)cc1 [8Z-3,4',5-TRIMETHOXYSTILBENE]",tde

# Tested on: SW480
# Experiment: Antiproliferative activity against human SW480 cells assessed as cell viability using propidium iodide staining at 0.2 uM after 72 hrs
# Type: functional, cell-based
# Details: not given
# Summary of the method: (§4)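 SW480 cells (RPMI, 10% FBS, 1% antibiotics) seeded at 30,000/well and treated 24 h later in 0.1% DMSO medium; 0.1% DMSO alone as control. After 24, 48 and 72 h, trypsinized adherent plus detached cells were labelled with 1 µg/mL propidium iodide and viable (PI-excluding) cells counted by flow cytometry. Triplicate wells; representative of three experiments, means ± SD.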
row,SMILES,Activity
1,"COc1ccc(/C=C\c2cc(OC)cc(OC)c2)cc1 [8Z-3,4',5-TRIMETHOXYSTILBENE]",inactive

# Tested on: SW480
# Experiment: Antiproliferative activity against human SW480 cells assessed as cell viability using propidium iodide staining at 0.5 uM after 72 hrs
# Type: functional, cell-based
# Details: not given
# Summary of the method: as §4
row,SMILES,Activity
1,"COc1ccc(/C=C\c2cc(OC)cc(OC)c2)cc1 [8Z-3,4',5-TRIMETHOXYSTILBENE]",inactive

# Tested on: SW480
# Experiment: Cell cycle arrest in human SW480 cells assessed as increase of 4n and >4n cells at 0.5 uM after 48 hrs by flow cytometry
# Type: functional, cell-based
# Details: not given
# Summary of the method: as §3
row,SMILES,Activity
1,"COc1ccc(/C=C\c2cc(OC)cc(OC)c2)cc1 [8Z-3,4',5-TRIMETHOXYSTILBENE]",Active

# Tested on: SW480
# Experiment: Cell cycle arrest in human SW480 cells assessed as mitotic disturbances using Hoechst staining at 0.5 uM after 48 hrs by microscopic analysis
# Type: functional, cell-based
# Details: not given
# Summary of the method: as §2
row,SMILES,Activity
1,"COc1ccc(/C=C\c2cc(OC)cc(OC)c2)cc1 [8Z-3,4',5-TRIMETHOXYSTILBENE]",Active

# Tested on: SW480
# Experiment: Cell cycle arrest in human SW480 cells assessed as cytokinesis cells at 0.5 uM after 48 hrs by microscopic analysis
# Type: functional, cell-based
# Details: not given
# Summary of the method: as §2
row,SMILES,Activity
1,"COc1ccc(/C=C\c2cc(OC)cc(OC)c2)cc1 [8Z-3,4',5-TRIMETHOXYSTILBENE]",Active

# Tested on: SW480
# Experiment: Antiproliferative activity against human SW480 cells assessed as cell viability using propidium iodide staining after 48 hrs
# Details: SW480, 48 h
row,SMILES,IC50 [µM]
1,"COc1ccc(/C=C\c2cc(OC)cc(OC)c2)cc1 [8Z-3,4',5-TRIMETHOXYSTILBENE]",0.3
